# Biological target: Reverse transcriptase (Human immunodeficiency virus 1, UniProt Q9WKE8)
# Test: Inhibition of Human immunodeficiency virus 1 NL4.3 reverse transcriptase activity
# In short: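 Colorimetric HIV-1 reverse transcriptase inhibition assay run with a commercial RT assay kit per the manufacturer's protocol; nevirapine positive control; IC50 determined.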
row,SMILES,IC50 [µM]
1,"COc1cc2c(cc1O)-c1cc3ccc(OC)c(OC)c3c[n+]1CC2 [2-hydroxy-3,9,10-trimethoxy-5,6-dihydroisoquino[3,2-a]isoquinolinium]",171
2,COc1ccc2cc3[n+](cc2c1OC)CCc1cc2c(cc1-3)OCO2 [Berberinechloride],297
3,COc1cc2c(cc1O)CC[n+]1cc3c(OC)c(OC)ccc3cc1-2 [jatrorrhizine],209

# From BindingDB's records for doi:10.1016/j.ejmech.2011.01.016 (National Institute of Pharmaceutical Education and Research, 2011)
